ChEMBL document CHEMBL3108738, “The chemical and biological potential of C ring modified triterpenoids” (Eur J Med Chem, 2014)
Activity calls are given as the source filed them. The rule behind the calls is not given here.

Tests used:
NIH3T3 = experiment: Cytotoxicity against mouse NIH/3T3 cells after 96 hrs by SRB assay; assay type: ADME, cell-based; settings: NIH3T3, 96 h
A549 = experiment: Cytotoxicity against human A549 cells after 96 hrs by SRB assay; assay type: functional, cell-based; settings: A549, 96 h
HT-29 = experiment: Cytotoxicity against human HT-29 cells after 96 hrs by SRB assay; assay type: functional, cell-based; settings: HT-29, 96 h
A2780 [1] = experiment: Cytotoxicity against human A2780 cells after 96 hrs by SRB assay; assay type: functional, cell-based; settings: A2780, 96 h
8505C = experiment: cells; assay type: functional, cell-based; settings: Homo sapiens, 96 h
A2780 [2] = experiment: Induction of apoptosis in human A2780 cells assessed as necrotic cells at 30 uM after 24 hrs by annexin V/propidium iodide staining-based FACS analysis (reference value: 6.37%); assay type: functional
A2780 [3] = experiment: Induction of apoptosis in human A2780 cells assessed as vital cells at 30 uM after 24 hrs by annexin V/propidium iodide staining-based FACS analysis (reference value: 82.15%); assay type: functional
A2780 [4] = experiment: Induction of apoptosis in human A2780 cells assessed as secondary necrotic cells at 30 uM after 24 hrs by annexin V/propidium iodide staining-based FACS analysis (reference value: 9.71%); assay type: functional
A2780 [5] = experiment: Induction of apoptosis in human A2780 cells assessed as necrotic cells at 30 uM after 24 hrs by annexin V/propidium iodide staining-based FACS analysis (reference value: 1.78%); assay type: functional
A2780 [6] = experiment: Cell cycle arrest in human A2780 cells at 30 uM by propidium iodide staining-based FACS analysis; assay type: functional
A2780 [7] = experiment: Cell cycle arrest in human A2780 cells assessed as accumulation at S phase at 30 uM by propidium iodide staining-based FACS analysis (reference value: 32.439 %); assay type: functional
A2780 [8] = experiment: Cell cycle arrest in human A2780 cells assessed as accumulation at G2 phase at 30 uM by propidium iodide staining-based FACS analysis (reference value: 15.721 %); assay type: functional
A2780 [9] = experiment: Cell cycle arrest in human A2780 cells assessed as accumulation at G1 phase at 30 uM by propidium iodide staining-based FACS analysis (reference value: 51.839 %); assay type: functional
MCF7 = experiment: Cytotoxicity against human MCF7 cells after 96 hrs by SRB assay; assay type: functional, cell-based; settings: MCF7, 96 h
[10] = Cytotoxicity against human 518A2 cells after 96 hrs by SRB assay; assay type: functional, cell-based; settings: 518A2, 96 h
A2780 [11] = experiment: Induction of apoptosis in human A2780 cells at 30 uM after 24 hrs by annexin V/propidium iodide staining-based FACS analysis; assay type: functional
A2780 [12] = experiment: Induction of apoptosis in human A2780 cells assessed as DNA ladder formation at 30 uM after 24 hrs by electrophoresis; assay type: functional, cell-based
How it was run: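 A2780 cells were exposed to 30 µM compound for 24 h. Floating (dead) cells were collected and washed with PBS, and DNA fragmentation was examined by gel laddering alongside an untreated control.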

A2780 [13] = experiment: Cell cycle arrest in human A2780 cells assessed as reduction of G2/M phase at 30 uM by propidium iodide staining-based FACS analysis; assay type: functional

SMILES	IC50 (NIH3T3) [µM]	IC50 (A549) [µM]	IC50 (HT-29) [µM]	IC50 (A2780 [1]) [µM]	IC50 (8505C) [µM]	Activity (A2780 [2]) [%]	Activity (A2780 [3]) [%]	Activity (A2780 [4]) [%]	Activity (A2780 [5]) [%]	Activity (A2780 [6])	Activity (A2780 [7]) [%]	Activity (A2780 [8]) [%]	Activity (A2780 [9]) [%]	IC50 (MCF7) [µM]	IC50 [10] [µM]	Activity (A2780 [11])	Activity (A2780 [12])	Activity (A2780 [13])
CC1(C)CC[C@@]23CC[C@]4(C)[C@@](OC2=O)([C@@H]3C1)[C@@H](I)C[C@@H]1[C@@]2(C)C[C@@H](O)[C@H](O)C(C)(C)[C@@H]2CC[C@]14C	80.2	34.4	> 90	31.5	72.1	–	–	–	–	–	–	–	–	–	–	–	–	–
CC1(C)CC[C@@]23CC[C@]4(C)[C@@](OC2=O)([C@@H]3C1)[C@@H](Br)C[C@@H]1[C@@]2(C)C[C@@H](O)[C@H](O)C(C)(C)[C@@H]2CC[C@]14C	43.1	29.1	> 90	25.9	36.5	–	–	–	–	–	–	–	–	–	–	–	–	–
COC(=O)[C@]12CCC(C)(C)C[C@H]1C1=CC[C@@H]3[C@@]4(C)CC[C@H](OC(C)=O)C(C)(C)[C@@H]4CC[C@@]3(C)[C@]1(C)CC2	34.3	26.1	26.7	8.6	20.5	15.68	72.47	9.43	2.41	inactive	28.805	15.901	55.294	16.7	34.1	–	–	–
CC1(C)CC[C@@]23CC[C@]4(C)[C@@](OC2=O)([C@@H]3C1)[C@@H](O)C[C@@H]1[C@@]2(C)C[C@@H](O)[C@H](O)C(C)(C)[C@@H]2CC[C@]14C	22.1	> 90	92.8	39.9	> 90	–	–	–	–	–	–	–	–	> 90	78.4	–	–	–
CC(=O)O[C@H]1CC[C@]2(C)[C@H]3C[C@H](OC(C)=O)[C@]45OC(=O)[C@@]6(CCC(C)(C)C[C@H]64)CC[C@@]5(C)[C@]3(C)CC[C@H]2C1(C)C	7.2	6.6	14.1	5.6	7	32.66	44.89	18.67	3.78	inactive	27.288	16.597	56.115	18.5	6.8	Active	Active	–
COC(=O)[C@]12CCC(C)(C)C[C@H]1C1=CC[C@@H]3[C@@]4(C)C[C@@H](OC(C)=O)[C@H](OC(C)=O)C(C)(C)[C@@H]4CC[C@@]3(C)[C@]1(C)CC2	30.5	7.8	26.3	6.8	13.3	–	–	–	–	–	–	–	–	> 30	8.6	–	–	–
COC(=O)[C@]12CCC(C)(C)C[C@H]1C1=C(O)C(=O)[C@@H]3[C@@]4(C)CC[C@H](O)C(C)(C)[C@@H]4CC[C@@]3(C)[C@]1(C)CC2	25.8	25.6	15.3	17.5	23.3	48.08	25.72	19.74	6.65	–	21.594	18.968	59.438	25.8	21.2	>50%	–	–
CC(=O)O[C@H]1CC[C@]2(C)[C@H]3CC(=O)[C@@H]4[C@@H]5CC(C)(C)CC[C@]5(C(=O)OCc5ccccc5)CC[C@@]4(C)[C@]3(C)CC[C@H]2C1(C)C	> 90	69.1	> 90	19.8	41.9	–	–	–	–	–	40.927	1.057	58.015	> 90	73.2	–	–	Active
COC(=O)[C@]12CCC(C)(C)C[C@H]1C1=CC[C@@H]3[C@@]4(C)C[C@@H](O)[C@H](O)C(C)(C)[C@@H]4CC[C@@]3(C)[C@]1(C)CC2 [MASLINIC ACID METHYL ESTER]	–	–	–	17.8	–	–	–	–	–	–	–	–	–	–	–	–	–	–
COC(=O)[C@]12CCC(C)(C)C[C@H]1C1=CC(=O)[C@@H]3[C@@]4(C)CC[C@H](OC(C)=O)C(C)(C)[C@@H]4CC[C@@]3(C)[C@]1(C)CC2	33.6	66.1	29.4	40	16.2	13.28	72.75	12.57	1.4	–	25.334	17.835	56.831	–	24.1	–	–	–
